Reference: ChEMBL document CHEMBL1144352, “Effects of flavonoids on cell proliferation and caspase activation in a human colonic cell line HT29: an SAR study” (2005)

Experiments:
Type in all cases: functional
[1] = test system: HT-29; experiment: Antiproliferative effect against human colonic cell line (HT-29) after 6 hr at a concentration of 50 uM
How it was run: (§1)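 HT-29 cells plated at 15 000/well in DMEM with 5% fetal calf serum for 24 h, then medium replaced with fresh medium containing compound at 50 µM plus 200 µM sodium ascorbate. After incubation, neutral red (50 µg/mL) uptake for 2 h, formaldehyde/CaCl2 fixation, ethanol:acetic acid extraction, OD 550 nm. Result as % of control cells, mean ± SD, n > 18 wells, ≥4 experiments.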

[2] = test system: HT-29; experiment: Antiproliferative effect against human colonic cell line (HT-29) after 24 hr at a concentration of 50 uM; how it was run: as §1
[3] = test system: HT-29; experiment: Caspase 3/7 activity is expressed as ratio of caspase activation in treated human colonic cell line (HT-29) to that of untreated control cells after 5 hr
How it was run: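 Caspase 3/7 measured with ApopOne kit. HT-29 cells were seeded at 15 000/well and exposed to test molecule for 5 h. Reagent containing caspase substrate and lysis buffer was then added, followed by 45 min at 37 °C. Fluorescence read at excitation 485 nm and emission 538 nm. Reported as ratio of treated to untreated control, mean of duplicate wells on one plate.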

SMILES	Activity [1]	Activity [2]	Caspase induction [3]
COc1ccc(-c2cc(=O)c3c(OC)c(OC)c(OC)cc3o2)cc1O	95.4	102.1	
Cc1c(O)cc2oc(-c3ccccc3)cc(=O)c2c1O	104	101	
CC(C)=CCc1c(O)cc2oc(-c3ccccc3)cc(=O)c2c1O	87.9	87.9	
O=c1cc(-c2ccccc2)oc2cc(OCc3ccccc3)cc(O)c12	96.6	87.1	
O=c1cc(-c2ccccc2)oc2cc(O)c(Cc3ccccc3)c(O)c12	65.3	57.6	
O=c1cc(-c2ccccc2)oc2c(Cc3ccccc3)c(O)cc(O)c12	103.2	97.4	
CC(C)=CCc1c(O)cc(O)c2c(=O)cc(-c3ccccc3)oc12	86.3	75.5	0.9
COc1cc(O)cc2oc(-c3ccccc3)cc(=O)c12	104.7	107.6	
C=CC(C)(C)c1c(O)cc(O)c2c(=O)c(O)c(-c3ccccc3)oc12	76.7	63	1.1
COc1cc(-c2oc3cc(O)cc(O)c3c(=O)c2OC)cc(OC)c1OC	101.9	101.8	
COc1ccc(C(=O)/C=C(\O)c2ccc(O)cc2O)cc1	96.2	96.6	
C=CC(C)(C)c1c(O)cc(O)c2c(=O)cc(-c3ccccc3)oc12	76.7	57.7	1.1
CC(C)=CCC/C(C)=C/COc1cc(O)c2c(=O)cc(-c3ccccc3)oc2c1	90.4	84.3	1.2
C=CC(C)(C)c1c(O)cc2oc(-c3ccccc3)cc(=O)c2c1O	90.4	79.1	
CC(C)=CCc1c(O)cc(O)c2c(=O)c(O)c(-c3ccc(O)cc3)oc12	78.8	71.1	2.7
C=CC(C)(CCC=C(C)C)c1c(O)cc(O)c2c(=O)cc(-c3ccccc3)oc12 (configuration not stated)	28.4	28.1	8.9
C=CC(C)(C)c1cc(C(=O)/C=C/c2ccccc2)c(O)cc1O	35.4	15.6	7.3
COc1c(-c2ccccc2)oc2c(O)c(O)c(CC=C(C)C)c(O)c2c1=O	59.8	71.8	3.5
CC(C)=CCC/C(C)=C/CC/C(C)=C/COc1cc(O)c2c(=O)cc(-c3ccccc3)oc2c1	87.8	83.3	
C=CC(C)(CC/C=C(\C)CCC=C(C)C)c1c(O)cc(O)c2c(=O)cc(-c3ccccc3)oc12 (configuration not stated)	43.3	24.5	6.9
C=CC(C)(C)c1c(O)cc(O)c2c(=O)c(OC)c(-c3ccc(OC)c(OC)c3)oc12	8.5	4.7	5.2

SMILES	Activity [1]	Activity [2]	Caspase induction [3]
CC(C)=CCC/C(C)=C/Cc1c(O)cc(O)c2c(=O)cc(-c3ccccc3)oc12	18	7.6	9
CC(C)=CCOc1cc(O)cc2oc(-c3ccccc3)cc(=O)c12	17	19.4	1.4
CC(C)=CCc1c(O)cc(O)c2c(=O)c(O)c(-c3ccc(O)c(O)c3)oc12	68	67	1.9
C=CC(C)(C)c1c(O)cc(O)c2c(=O)c(O)c(-c3ccc(OC)cc3)oc12	56.4	42.1	
COc1ccc(-c2oc3cc(O)cc(O)c3c(=O)c2OC)cc1OC	87.9	74.2	1.1
CC(C)=CCC/C(C)=C/Cc1c(O)cc2oc(-c3ccccc3)cc(=O)c2c1O	58.2	53.9	1.9
CC(C)=CCc1c(O)c(O)c2oc(-c3ccccc3)cc(=O)c2c1O	67.4	71.7	1.6
COc1ccc(-c2oc3cc(O)cc(O)c3c(=O)c2OC)c(OC)c1OC	89.7	91.5	
C=CC(C)(C)c1c(O)cc(O)c2c(=O)c(OC)c(-c3ccc(OC)cc3)oc12	34.5	20.1	8.1
COc1cc(-c2cc(=O)c3c(OC)c(OC)c(OC)cc3o2)cc(OC)c1OC	94.2	100.7	
CC(C)=CCc1c(O)cc(O)c2c(=O)cc(-c3ccc(O)cc3)oc12	76.9	56.2	
COc1cc(OC)c(-c2oc3cc(O)cc(O)c3c(=O)c2OC)cc1OC	90	92.5	
C=CC(C)(C)c1c(O)cc(O)c2c(=O)c(OC)c(-c3ccccc3)oc12	79.3	79.4	1.3
COc1cc2oc(-c3ccccc3)cc(=O)c2c(O)c1C	92.2	83.8	
O=C(/C=C/c1ccc(O)cc1)c1c(O)cc(O)cc1O [4,2',4',6'-TETRAHYDROXYCHALCONE]	102	94.1	
O=c1cc(-c2ccccc2)oc2cc(O)cc(O)c12 [CHRYSIN]	86.6	62.8	0.8
COc1ccc(-c2oc3cc(O)cc(O)c3c(=O)c2OC)cc1 [ERMANIN]	92	77.1	1.2
COc1ccc(-c2oc3cc(O)cc(O)c3c(=O)c2O)cc1 [KAEMPFERIDE]	99.77	84.7	1
O=c1c(O)c(-c2ccc(O)cc2)oc2cc(O)cc(O)c12 [KAEMPFEROL]	92	89.6	1.8
O=C1C[C@@H](c2ccc(O)cc2)Oc2cc(O)cc(O)c21 [NARINGENIN]	102.2	94.8	
O=c1c(O)c(-c2ccc(O)c(O)c2)oc2cc(O)cc(O)c12 [QUERCETIN]	61.4	51.3	1
